For data set [1], the species on record is Cavia porcellus. Kind of data set: The degree of cardiac depression produced by a concentration of 10 E-4 M was determined in guinea pig. It counts as functional. In short, it runs like this: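 Cardiac depression was measured at 10⁻⁴ M in the isolated guinea pig left atrial preparation and taken as an index of class I activity.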
The species entered for data set [2] is Cavia porcellus. Kind of data set: Concentration required to prolong the effective refractory period (ERP) by 25% in isolated guinea pig left atria. The class given is functional. Summed up: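 Isolated guinea pig left atria were studied by the extrastimulus technique. The molar concentration raising ERP by 25% (ED25) was determined. Values are the mean of two similar determinations, ±4%.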

For data set [3], the species on record is Cavia porcellus. Kind of data set: Action potential duration (APD50) repolarization in guinea pig right papillary muscle was determined at concentration 5 x 10E-8 M. The class given is functional, Muscle tissue. In short, it runs like this:
(§1)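 Isolated guinea pig right papillary muscle exposed to the concentration given in each line. Action potential duration was read at 50% and 90% repolarization, and phase 0 maximum rate of depolarization (MRD) was also recorded. Values are means ± SD of 30 or 31 observations from three preparations, compared with control by t test.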

For data set [4], the species on record is Cavia porcellus. As to the kind of experiment: Maximum rate of depolarization (MRD) during phase 0 in guinea pig right papillary muscle was determined at concentration 2 x 10E-5 M. The class given is functional, Muscle tissue. In short, it runs like this: as §1
For data set [5], the species on record is Cavia porcellus. As to the kind of experiment: Maximum rate of depolarization (MRD) during phase 0 in guinea pig right papillary muscle was determined at concentration 5 x 10E-8 M. It counts as functional, Muscle tissue. Summed up:
as §1

The species named for data set [6] is Cavia porcellus. As to the kind of experiment: Maximum rate of depolarization (MRD) during phase 0 in guinea pig right papillary muscle was determined at concentration 5 x 10E-9 M. The class given is functional, Muscle tissue. Summed up:
as §1

The species named for data set [7] is Cavia porcellus. As to the kind of experiment: Action potential duration (APD90) repolarization in guinea pig right papillary muscle was determined at concentration 5 x 10E-9 M. It counts as functional, Muscle tissue. Summed up:
as §1

The nature of data set [8]: Oral bioavailability in dog. It counts as ADME, organism-based, Canis lupus familiaris. To be noted: in vivo.
Data set [9] is filed under the species Cavia porcellus. As to the kind of experiment: Action potential duration (APD50) repolarization in guinea pig right papillary muscle was determined at concentration 5 x 10E-9 M. It counts as functional, Muscle tissue. In short, it runs like this:
as §1

A short description of data set [10]: Oral bioavailability in man. It counts as ADME, organism-based. As to conditions: human, in vivo.
For data set [11], the species on record is Cavia porcellus. As to the kind of experiment: Maximum rate of depolarization (MRD) during phase 0 in guinea pig right papillary muscle was determined at concentration 10E-6 M. The class given is functional, Muscle tissue. Summed up: as §1
The species entered for data set [12] is Cavia porcellus. As to the kind of experiment: Action potential duration (APD50) repolarization in guinea pig right papillary muscle was determined at concentration 10E-6 M. The class given is functional, Muscle tissue. Summed up:
as §1

The nature of data set [13]: Distribution coefficient at pH 7.4. The class given is physicochemical. To be noted: octanol/water.
Data set [14] is filed under the species Cavia porcellus. Kind of data set: Action potential duration (APD50) repolarization in guinea pig right papillary muscle was determined at concentration 2 x 10E-5 M. It counts as functional, Muscle tissue. In short, it runs like this: as §1
For data set [15], the species on record is Cavia porcellus. Kind of data set: Action potential duration (APD90) repolarization in guinea pig right papillary muscle was determined at concentration 10E-6 M. It counts as functional, Muscle tissue. Summed up: as §1
For data set [16], the species on record is Cavia porcellus. Kind of data set: Action potential duration (APD90) repolarization in guinea pig right papillary muscle was determined at concentration 5 x 10E-8 M. The class given is functional, Muscle tissue. In short, it runs like this:
as §1

Values joined by “and” are separate entries in the source; they are usually repeats but may differ in a detail not shown here. Identical values can stand only once. Some results are limits rather than exact numbers.

The molecule `CN(CCOc1ccc(CC(N)=O)cc1)CCc1ccc(NS(C)(=O)=O)cc1` had a Cardiac depression in the data set filed under Cavia porcellus [1] of 7%. In the data set listed under Cavia porcellus [2], this molecule registered an ED25 of 10 µM.

As for `COC(=O)c1ccc(OCCN(C)CCc2ccc(NS(C)(=O)=O)cc2)cc1`, the Cardiac depression in the data set filed under Cavia porcellus [1] is given as 47%. For the same molecule, the ED25 in the data set listed under Cavia porcellus [2] is 4.1 µM.

Turning to `CN(CCOc1ccc(C(N)=O)cc1)CCc1ccc(NS(C)(=O)=O)cc1`, the Cardiac depression in the data set listed under Cavia porcellus [1] is reported as 7%. In the data set filed under Cavia porcellus [2], this molecule came in with an ED25 of 1.5 µM.

As for `CN(CCSc1ccc(NS(C)(=O)=O)cc1)CCc1ccc(NS(C)(=O)=O)cc1`, in the data set listed under Cavia porcellus [1], the Cardiac depression turned out to be 21%. In the data set filed under Cavia porcellus [2], the ED25 was determined as 0.3 µM.

In turn, `CN(CCCCc1ccc(NS(C)(=O)=O)cc1)CCc1ccc(NS(C)(=O)=O)cc1` had a Cardiac depression in the data set listed under Cavia porcellus [1] of 32%. The same molecule had an ED25 in the data set listed under Cavia porcellus [2] of 67 µM.

`CN(CCOc1cccc(C(N)=O)c1)CCc1ccc(NS(C)(=O)=O)cc1` yielded a Cardiac depression in the data set filed under Cavia porcellus [1] of 3%. Moreover, in the data set listed under Cavia porcellus [2], the ED25 turned out to be 0.82 µM.

In the data set listed under Cavia porcellus [1], `CN(CCOC(c1ccccc1)c1ccc(NS(C)(=O)=O)cc1)CCc1ccc(NS(C)(=O)=O)cc1` (configuration not stated) registered a Cardiac depression of 35%. In the data set listed under Cavia porcellus [2], this molecule registered an ED25 of 12 µM.

Molecule `CN(CCOc1cccc(NS(C)(=O)=O)c1)CCc1ccc(NS(C)(=O)=O)cc1` showed a Cardiac depression in the data set filed under Cavia porcellus [1] of 9%. For the same molecule, the ED25 in the data set filed under Cavia porcellus [2] amounted to 3 µM.

In the data set filed under Cavia porcellus [1], `CN(CCCc1ccc(NS(C)(=O)=O)cc1)CCc1ccc(NS(C)(=O)=O)cc1` had a Cardiac depression of 23%. Besides, the ED25 in the data set listed under Cavia porcellus [2] came to 2.7 µM.

For `CN(CCOc1ccc(S(N)(=O)=O)cc1)CCc1ccc(NS(C)(=O)=O)cc1`, the Cardiac depression in the data set filed under Cavia porcellus [1] came out at 7%. The molecule also returned an ED25 in the data set listed under Cavia porcellus [2] of 2.2 µM.

In the data set filed under Cavia porcellus [1], `CCN(CC)C(=O)c1ccc(OCCN(C)CCc2ccc(NS(C)(=O)=O)cc2)cc1` registered a Cardiac depression of 9%. Moreover, the ED25 in the data set filed under Cavia porcellus [2] was determined as 32 µM.

`CN(CCOc1ccc(NS(C)(=O)=O)cc1Cl)CCc1ccc(NS(C)(=O)=O)cc1` returned a Cardiac depression in the data set filed under Cavia porcellus [1] of 16%. Besides, in the data set filed under Cavia porcellus [2], the ED25 came to 18 µM.

Regarding `CN(CCc1ccc(NS(C)(=O)=O)cc1)CCc1ccc(NS(C)(=O)=O)cc1`, the Cardiac depression in the data set filed under Cavia porcellus [1] amounted to 20%. Moreover, the ED25 in the data set listed under Cavia porcellus [2] stood at 2 µM.

In the case of `Cc1ccc(NS(C)(=O)=O)c(OCCN(C)CCc2ccc(NS(C)(=O)=O)cc2)c1.Cl`, the Cardiac depression in the data set filed under Cavia porcellus [1] worked out at 24%. The molecule further registered an ED25 in the data set filed under Cavia porcellus [2] of 17 µM.

Take `CN(CCCCOc1ccc(NS(C)(=O)=O)cc1)CCc1ccc(NS(C)(=O)=O)cc1.Cl`: in the data set filed under Cavia porcellus [1], the Cardiac depression is reported as 23%. Also, the ED25 in the data set filed under Cavia porcellus [2] amounted to 40 µM.

As for `Cc1ccc(OCCN(C)CCc2ccc(NS(C)(=O)=O)cc2)c(C(N)=O)c1.Cl`, in the data set listed under Cavia porcellus [1], the Cardiac depression worked out at 22%. Further, the ED25 in the data set filed under Cavia porcellus [2] came to 1 µM.

`CNC(=O)Nc1ccc(OCCN(C)CCc2ccc(NS(C)(=O)=O)cc2)cc1.Cl` displayed a Cardiac depression in the data set listed under Cavia porcellus [1] of 0%. In addition, in the data set filed under Cavia porcellus [2], the ED25 was found to be 70 µM.

The molecule `CN(CCOc1ccccc1NS(C)(=O)=O)CCc1ccc(NS(C)(=O)=O)cc1.Cl` yielded a Cardiac depression in the data set filed under Cavia porcellus [1] of 19%. In the data set filed under Cavia porcellus [2], the ED25 amounted to 2.5 µM.

`CN(CCOc1ccc(C(F)(F)F)cc1)CCc1ccc(NS(C)(=O)=O)cc1.Cl` registered a Cardiac depression in the data set filed under Cavia porcellus [1] of 30%. In the data set filed under Cavia porcellus [2], this molecule showed an ED25 of 90 µM.

With `CNC(=O)c1ccc(OCCN(C)CCc2ccc(NS(C)(=O)=O)cc2)cc1.Cl`, the Cardiac depression in the data set filed under Cavia porcellus [1] worked out at 5%. The ED25 in the data set listed under Cavia porcellus [2] is 1.5 µM.

As to `CN(CCCOc1ccc(NS(C)(=O)=O)cc1)CCc1ccc(NS(C)(=O)=O)cc1.Cl`, the Cardiac depression in the data set filed under Cavia porcellus [1] was 44%. Also, in the data set listed under Cavia porcellus [2], the ED25 worked out at 20 µM.

Take `CN(CCOc1ccc(C(=O)N2CCOCC2)cc1)CCc1ccc(NS(C)(=O)=O)cc1.Cl`: the Cardiac depression in the data set listed under Cavia porcellus [1] is on record as 15%. Further, the ED25 in the data set filed under Cavia porcellus [2] was found to be 20 µM.

Broadly, the bioavailability is the share of a dose that reaches the circulation, judged against a reference dose that is usually intravenous. A low value points to poor availability. The logD is the decadic logarithm of the distribution of all forms, ionised or not, between an organic phase and buffer at a given pH. Lower therefore signals a more hydrophilic compound. Turning to `CN(CCOc1ccc(NS(C)(=O)=O)cc1)CCc1ccc(NS(C)(=O)=O)cc1` [DOFETILIDE], the APD50 is 197 ms in the data set filed under Cavia porcellus [3], 170 ms in the data set listed under Cavia porcellus [9], 223 ms in the data set listed under Cavia porcellus [12] and 209 ms in the data set filed under Cavia porcellus [14]. For the same molecule, the MRD in the data set filed under Cavia porcellus [4] was found to be 273 V s-1; in the data set filed under Cavia porcellus [5] it was 273 V s-1; in the data set filed under Cavia porcellus [6], 261 V s-1; in the data set filed under Cavia porcellus [11], 269 V s-1. The APD90 in the data set filed under Cavia porcellus [7] is <209 ms and <273 ms; in the data set filed under Cavia porcellus [15], 288 ms; in the data set listed under Cavia porcellus [16], 246 ms. In addition, the bioavailability was determined as 72% in data set [8] and 100% in [10]. In the data set listed under Cavia porcellus [1], the Cardiac depression is reported as 0%. This molecule registered an ED25 in the data set listed under Cavia porcellus [2] of 0.13 µM. Also, the logD in [13] came to 0.96.

Molecule `CC(C)NCC(O)c1ccc(NS(C)(=O)=O)cc1` (configuration not stated) [SOTALOL] showed a Cardiac depression in the data set listed under Cavia porcellus [1] of 5%. The molecule also returned an ED25 in the data set listed under Cavia porcellus [2] of 200 µM.

Values taken from ChEMBL document CHEMBL1124739, “Selective class III antiarrhythmic agents. 1 Bis(arylalkyl)amines” (J Med Chem, 1990).
